# This is a sample that favours compounds with a hit; in the whole collection about 4.3% have one here.
# WT yeast gro inh: growth inhibition of WT strain, primary screen, mitochondrial fusion inhibitor project, WT and mutant strains, chemical genetic; AID 1362, 2008; mitochondrial fusion phenotypic screen; inhibition, % at 10 µM; hit rate 2.1% among 190,000; in the data active = inhibition above about 58%; tested in S. cerevisiae
# RAM network inh: inhibitors of the yeast RAM network, primary screen, dse1pr::URA3 reporter, 5-FOA selection | inhibition, % at 50 µM | hit rate 1.8% among 190,000 | S. cerevisiae dse1pr::URA3 reporter, 5-FOA growth OD615, 2 d; analog-sensitive cbk1-as2 kinase mutant strain;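 active = inhibition above a set limit, 3 SD over mean compound inhibition, cut at about 8.4% in these data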;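 also: inhibition rescues growth on 5-FOA so higher OD means more RAM inhibition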
# Yeast lifespan up: compounds extending yeast replicative lifespan, primary screen, S. cerevisiae, OD615. inhibition of the nicotinamide effect, % at 10 µM. hit rate 0.68% among 130,000. S. cerevisiae growth with nicotinamide; deaD strain in restrictive glucose medium;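 active = inhibition above a set limit, placed 3 SD over the median of all compounds, cut at about 26% in these data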
#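 Test system – modified budding yeast, DeaD strain · Compound – single dose 10 µM compound, 0.25% DMSO · Times – culture preincubation 4 h, compound exposure 48 h, both 30 °C · Detection – optical density (absorbance) at 615 nm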
# BB579 growth dn: growth inhibitors of yeast BB579 in restrictive medium, primary screen, yeast lifespan-shortening project, S. cerevisiae; OD615, 48 h; inhibition, % at 10 µM; hit rate 0.51% among 140,000; AID 804, 2007;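 active = inhibition above a set limit, 3 SD over the mean compound inhibition, cut at about 44% in these data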
#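 Assay system: S. cerevisiae DeaD strain BB579 yeast. Medium: CSMM-D restrictive synthetic medium containing dextrose (glucose). Times: 4 h cell preincubation, 48 h compound exposure, 30 °C humidified. Signal: OD615 turbidity measurement. Benchmarks: positive control amphotericin B 10 µg/mL.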
# RAM efflux-def: 5-FOA growth of efflux-deficient control yeast, dose response, counter-screen for RAM network inhibitor project, S. cerevisiae, OD615; shares compounds with RAM network inh; S. cerevisiae efflux-deficient reporter strain, 5-FOA growth OD615, 2 days; max inhibition, %; 1,200 tested, under 10 active; AID 1305, 2008; call rule not given here
# A number is an active result; n = inactive; x = no result shown.
SMILES,WT yeast gro inh,RAM network inh,Yeast lifespan up,BB579 growth dn,RAM efflux-def
CS(=O)(=O)N(Cc1ccc(C(=O)NCCSCc2ccco2)cc1)c1ccccc1,n,11.7,n,n,n
CCCNC(=O)c1ccccc1NC(=O)c1ccc(CSc2ccccc2)cc1,n,12.7,n,n,n
CCN(CC)C(=O)c1[nH]cnc1C(=O)N[C@@H](C)C(=O)OC(C)(C)C,n,n,x,x,x
O=C(NCCn1cc(SCc2ccccc2)c2ccccc21)c1ccccc1F,n,15.3,n,n,n
COc1cc(CNn2c(C)n[nH]c2=S)cc(Cl)c1OCc1ccccc1,n,12.8,n,n,n
Cc1cc(C)c(NC(=O)/C(=C/c2ccccc2)c2ccccc2)c(C)c1,n,13.4,n,n,n
CCOC(=O)CSc1nc2ccccc2c(=O)n1CC1CCCC1,n,17.6,x,n,n
CCC1=NN(C(=O)COc2ccccc2)C(O)(c2ccc(Br)cc2)C1 (centres undefined),n,n,x,x,x
O=C(CN(Cc1ccccc1)S(=O)(=O)c1ccc(F)cc1)NCCC1=CCCCC1,n,n,n,n,x
CCOc1ccccc1NC(=O)NCCC1=CCCCC1,n,n,x,x,x
COc1ccc(S(=O)(=O)n2nc(C)cc2C)c(C)c1C,n,n,n,n,x
Cc1ccc(N=C2NC(=O)CC(C(=O)Nc3ccc4c(c3)OCO4)S2)cc1 (centres undefined),n,n,x,x,x
O=C(COC(=O)c1ccc(-c2ccccc2)cc1)Nc1ccccc1-c1ccccc1,n,11.8,n,n,n
C=CCn1c(SCC(=O)/C(C#N)=C(\C)N)nc2sc(CC)cc2c1=O,n,12.8,n,n,n
O=C(Nc1ccc(Cl)c([N+](=O)[O-])c1)C(Sc1ccccc1)c1ccccc1 (centres undefined),79.9,15.4,n,n,n
N#CC(c1ccccc1F)(c1ncc(C(F)(F)F)cc1Cl)N1CCOCC1 (centres undefined),n,n,n,n,x
Cc1ccc(C(=O)Nc2ccnc(-c3ccncc3)n2)cc1,n,n,x,x,x
Nc1nc(SCC(=O)NCCC(c2ccccc2)c2ccccc2)n[nH]1,n,n,n,n,x
O=C(O)C1C2C=CC(C2)C1C(=O)NCc1ccc(Cl)c(Cl)c1 (centres undefined),n,n,n,n,x
Cc1c(NC(=O)C(C)OC(=O)c2ccc([N+](=O)[O-])s2)c(=O)n(-c2ccccc2)n1C (centres undefined),n,n,x,x,x
Nc1ncnc(Sc2ccccc2)c1[N+](=O)[O-],n,72.5,n,n,n
Cc1ccc(S(=O)(=O)N(c2ccc(Br)cc2)C2C=CS(=O)(=O)C2)cc1 (centres undefined),n,n,x,x,x
C=CCN1C(=O)/C(=C/c2ccc(OC(C)=O)c(OCC)c2[N+](=O)[O-])SC1=S,97.2,11.6,x,x,n
CCCCn1c(NS(=O)(=O)c2ccc(C)cc2)c(S(=O)(=O)c2ccccc2)c2nc3ccccc3nc21,n,12.1,n,n,n
CCCNC(=O)c1ccccc1NC(=O)c1ccccc1SC,n,n,x,x,x
SMILES,WT yeast gro inh,RAM network inh,Yeast lifespan up,BB579 growth dn,RAM efflux-def
O=C1CCC2S/C(=C/Nc3ccc(C(F)(F)F)cc3)C(=O)N12 (centres undefined),n,n,x,x,x
O=C(O)COc1ccc(/C=N/n2c(COc3ccccc3)nc3ccccc3c2=O)cc1,n,12.6,n,n,n
CSc1ccc(S(=O)(=O)Nc2ccc(S(=O)(=O)Nc3ccc(C)cc3)cc2)cc1,n,n,n,n,x
CN(C)S(=O)(=O)Nc1cc(Cl)cc(Cl)c1,n,n,x,x,x
COc1ccc(CCC(=O)OCC(=O)c2ccc(C)cc2)cc1,n,n,n,n,x
COc1ccc(N(CC(=O)NCCSCc2ccco2)S(=O)(=O)c2ccc(C)cc2)cc1,n,14.8,x,x,n
c1ccc(-c2cn(-c3ccccc3)c3ncnc(N4CCCCC4)c23)cc1,n,n,x,x,x
Cc1cccc(CSc2nc3sc(C)c(C)c3c(=O)n2Cc2ccco2)c1,n,22.3,n,n,n
CCCCN(CCCC)S(=O)(=O)c1ccc(NC(=O)c2cccs2)cc1,n,16.2,n,n,n
COc1cccc(CSc2nc3ccccc3cc2C=O)c1,n,11.8,84.2,n,n
C=CCn1c(SCC)nc2sc3c(c2c1=O)CCc1ccccc1-3,n,17.8,n,n,n
Cc1nnsc1C(=O)NC1CCCCC1,n,n,n,n,x
COc1ccc(/C=C/C2=NN(Cc3ccccc3)C(=O)CC2)cc1,n,n,x,x,x
CN(C)C(=S)Nn1c(-c2ccccc2)nc2ccccc2c1=O,n,n,n,n,x
O=C1CCC(/C=C/c2ccccc2)=NN1Cc1ccccc1Cl,60.2,23.1,n,n,n
COC(=O)c1cc2c(ccn2-c2ccc(F)cc2)n1Cc1cccc(OC)c1,n,12.6,n,n,n
CN(Cc1ccccc1)S(=O)(=O)c1ccc(OCC(=O)Nc2cccc([N+](=O)[O-])c2)cc1,n,n,n,n,x
Cc1nnc(SCC(=O)NNC(=O)C(C)C)[nH]c1=O,n,n,n,n,x
CC1(C)CC(C(CCN(Cc2ccccc2)C(=O)c2ccco2)c2ccc(F)cc2)CCO1 (centres undefined),74.5,11.9,n,n,n
CCOc1ccc(S(=O)(=O)Nc2nc3ccc(OC)cc3s2)cc1,n,12.2,n,n,n
Cc1ccc(N2CCN(C(=O)c3cc(C(=O)c4ccccc4C)c[nH]3)CC2)c(C)c1,n,24.3,x,x,n
CC(CCc1ccccc1)NC(=O)COC(=O)c1ccccc1O (centres undefined),n,n,x,x,x
Cc1ccc(SCCNC(=O)c2ccc(C)c(S(=O)(=O)Nc3cccc(C)c3)c2)cc1,n,15.9,n,n,n
CC(C)N(C(=O)CSc1nnc(CSc2ncccn2)n1C)C(C)C,n,n,x,x,x
O=C(O)CCN1C(=O)/C(=C/c2cn(-c3ccccc3)nc2-c2cccs2)SC1=S,n,12.0,x,x,n
SMILES,WT yeast gro inh,RAM network inh,Yeast lifespan up,BB579 growth dn,RAM efflux-def
COC(=O)C1=C(C)N=c2s/c(=C/c3ccoc3)c(=O)n2C1c1ccccc1 (centres undefined),n,n,n,n,x
Cc1sc2nc(SCc3ccccc3)n(Cc3ccco3)c(=O)c2c1C,n,13.2,n,n,n
CC(=O)c1cc(-c2ccc(F)cc2)n(CCC(=O)Nc2cccnc2)c1C,n,n,x,x,x
CCCCN(C)C/C(O)=C(\C#N)c1nc(-c2ccccc2)cs1,n,n,n,n,x
COc1ccc(/C=C/C(=O)c2ccc(Cl)cc2)c(OC)c1,n,11.6,n,n,n
CCCNC(=O)C1CCN(S(=O)(=O)c2cccc3nonc23)CC1,n,n,x,x,x
CCOc1cc(/C=C2\C(=O)N(c3cccc(C(F)(F)F)c3)C(=O)c3ccccc32)ccc1O,n,n,n,n,x
Cc1ccc(CSc2nc3sc(C)c(C)c3c(=O)n2Cc2ccco2)cc1,n,17.1,n,n,n
Cc1ccc(S(=O)(=O)NCC2(c3ccccc3)CCOCC2)cc1,n,n,x,x,x
